M4 antag: human M4 muscarinic receptor antagonists, primary screen, CHO cells, Fluo-8 calcium fluorescence; Muscarinic acetylcholine receptor M4 (Homo sapiens), P08173; CHO-hM4 cells, ACh EC80; inhibition, % at 3 µM; 0.73% of 360,000 active;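 active = inhibition above its plate's cutoff, the mean inhibition of sample wells plus 3 SD, cut at about 27% in these data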;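 note: 0% = acetylcholine EC80 with DMSO and 100% = DMSO without agonist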
CHRM4 agonist: human M4 muscarinic receptor agonists, primary screen, CHO-K1 cells, Fluo-8 calcium fluorescence; 0.14% of 360,000 active; AID 624127, 2012; activation, % at 3 µM; CHO-K1 hM4/Gqi5; vehicle 0%, full acetylcholine response 100%;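 active = activation above the run mean over all test wells plus 3 SD, cut at about 32% in these data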;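 note: peak over basal fluorescence ratio per well then scaled between controls; 0% = DMSO wells and 100% = acetylcholine at EC100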
CHRM5 agonist: human M5 muscarinic receptor agonists, primary screen, CHO-K1 cells, Fluo-8 calcium fluorescence; Muscarinic acetylcholine receptor M5 (Homo sapiens), P08912; CHO-K1 hM5 cells; 0% DMSO wells, 100% maximal acetylcholine response; activation, % at 3 µM; 0.19% of 360,000 active; AID 624037, 2012;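 active = activation above the run's mean over test compounds plus 3 SD, cut at about 23% in these data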;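 note: signal is peak over basal fluorescence ratio across the kinetic read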
Target sequence (P08912 whole entry, looked up): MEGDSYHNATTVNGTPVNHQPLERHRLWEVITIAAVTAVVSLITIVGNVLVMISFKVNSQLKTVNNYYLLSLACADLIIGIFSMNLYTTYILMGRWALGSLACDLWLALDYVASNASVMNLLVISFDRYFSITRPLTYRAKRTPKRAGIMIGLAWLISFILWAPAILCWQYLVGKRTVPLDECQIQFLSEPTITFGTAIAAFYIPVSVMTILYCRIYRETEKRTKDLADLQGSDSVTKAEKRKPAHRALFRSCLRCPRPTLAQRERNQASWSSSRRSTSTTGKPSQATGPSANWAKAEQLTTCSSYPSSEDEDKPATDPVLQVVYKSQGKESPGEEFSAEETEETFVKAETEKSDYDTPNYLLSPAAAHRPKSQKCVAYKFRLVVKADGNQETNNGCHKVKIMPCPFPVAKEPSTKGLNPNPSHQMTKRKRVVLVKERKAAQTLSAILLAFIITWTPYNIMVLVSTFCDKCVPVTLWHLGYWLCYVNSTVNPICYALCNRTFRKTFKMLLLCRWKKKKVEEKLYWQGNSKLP
CHRM5 antagonist: human M5 muscarinic receptor antagonists, primary screen, CHO cells, Fluo-8 calcium fluorescence | Muscarinic acetylcholine receptor M5 (Homo sapiens), P08912 | CHO-hM5 cells, ACh EC80 | inhibition, % at 3 µM | 0.59% of 360,000 active;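 active = inhibition above a per-plate cutoff, the mean of that plate's test compounds plus 3 SD, cut at about 27% in these data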;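 note: 0% = acetylcholine EC80 with DMSO and 100% = DMSO without agonist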
CHRM5 PAM: human M5 muscarinic receptor positive allosteric modulators, primary screen, CHO-K1 cells, Fluo-8 calcium fluorescence; Muscarinic acetylcholine receptor M5 (Homo sapiens), P08912; CHO-K1 hM5, ACh EC20 PAM; 0% = ACh EC20, 100% = ACh EC100; activation, % at 3 µM; 0.3% of 360,000 active; AID 624038, 2012;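 active = activation above the run cutoff, the mean activation of all test compounds plus 3 SD, cut at about 18% in these data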
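Test system: CHO-K1 hM5 cells / Doses: single-point, 3 µM nominal / Times: Post-acetylcholine fluorescence recording 140 s / Technique: Fluo-8 calcium fluorescence / Measure: Max/basal fluorescence ratio as % of EC20–EC100 ACh window / Benchmarks: low control EC20 acetylcholine (0%), high control EC100 acetylcholine (100%) / Replicates: one well per compound, no replicates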
CHRM4 PAM: human M4 muscarinic receptor positive allosteric modulators, primary screen, CHO-K1 cells, Fluo-8 calcium fluorescence. activation, % at 3 µM. Muscarinic acetylcholine receptor M4 (Homo sapiens), P08173. CHO-K1 hM4/Gqi5, ACh EC20; 0% = ACh EC20, 100% = maximal ACh. 0.4% of 360,000 active;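 active = activation above its plate's cutoff, the mean activation of sample wells plus 3 SD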
An asterisk follows results filed as active. Only some compounds are listed: those with a hit (about 1.8% of all), similar ones and a draw of the others.

SMILES	M4 antag	CHRM4 agonist	CHRM5 agonist	CHRM5 antagonist	CHRM5 PAM	CHRM4 PAM
Nc1ccc(CC(N)c2csc(Nc3ncccn3)n2)cc1 (stereo unspecified)	-7.2	0.1	-0.8	2.9	-8.0	10.0
O=C(/C=C/c1ccccc1)NC(=S)N1C[C@H]2C[C@H](C1)c1cccc(=O)n1C2	-6.9	1.2	0.8	0.9	-2.5	0.5
CCOC(=O)c1ccc(NC(=O)N2C[C@@H]3C[C@@H](C2)c2cccc(=O)n2C3)cc1	68.8*	0.2	-0.5	3.1	-9.4	-14.2
O=C(NCCN1CCC2(CC1)C(=O)NCN2c1cccc(F)c1)c1ccc2ccccc2c1	101.2*	107.0*	51.7*	98.9*	-25.4	-17.9
CN1CCN(CCOC2c3ccccc3CSc3ccc(Cl)cc32)CC1 (stereo unspecified)	83.5*	10.9	-2.2	54.3*	-17.4	-42.8
O=C1C2CCN(CC2)[C@@H]1Cc1ccc2ccccc2c1O	47.4*	2.2	-5.7	30.1*	-17.5	-23.0
CC(C)[N+]12CCC(CC1)C(C(O)(c1ccccc1)c1ccccc1)C2 (stereo unspecified)	54.2*	-0.8	-20.6	42.6*	-30.5	-14.7
CCCC(=O)OCC[N+](C)(C)C	-3.9	1.0	42.1*	-8.4	-14.8	-5.1
CN1C(=O)C(Cc2cccc3ccccc23)C(=O)N(C)C1=O	7.5	0.5	-1.7	-2.1	-2.7	-0.1
CC(C)(CN)CC(=O)O	-3.5	0.8	-0.4	-2.8	0.5	13.4
c1ccc(CCNCc2cccs2)cc1	4.9	1.0	-7.9	2.9	-3.2	-2.5
CC[N+](C)(CC)CCCOC(=O)C(O)(c1ccccc1)C1CCCCC1 (stereo unspecified)	98.5*	1.2	-10.5	98.2*	-33.4	-23.9
O=C1Nc2ccccc2C1Cc1nc2ccccc2c(=O)n1-c1ccccc1 (stereo unspecified)	-8.1	3.3	-1.4	11.3	-4.4	1.1
CCOC(C(=O)OCCC[N+](C)(CC)CC)(c1ccccc1)c1ccccc1	21.1	0.6	-6.0	55.5*	-21.9	-14.0
OC(c1cccc(Cl)c1)(c1cccc(Cl)c1)C1CN2CCC1CC2 (stereo unspecified)	94.2*	22.0	-5.1	99.4*	-21.7	-23.5
O=C(Nc1ccc(Cl)c(Cl)c1)c1ccco1	-1.5	1.6	-0.1	-1.5	12.7	-3.0
Cc1cc(Cl)ccc1C(=O)C1CCCN(C2CCSCC2)C1 (stereo unspecified)	33.3*	2.0	-9.3	10.9	-20.4	-23.8
CSCCC(c1nnnn1Cc1ccccc1)N1CCC(n2c(=O)[nH]c3ccccc32)CC1 (stereo unspecified)	22.7	23.3	30.3*	6.6	-11.5	-14.8
O=C(C[N+]12CCC(CC1)C(OC(=O)c1ccccc1)C2)c1ccc([N+](=O)[O-])cc1 (stereo unspecified)	13.5	-0.2	-18.2	4.2	4.0	-21.4
O=C1C2CCCN2C(c2cccnc2)N1c1ccc(Cl)cc1 (stereo unspecified)	0.5	0.5	-2.4	-7.1	3.2	29.7*
NS(=O)(=O)c1ccc(N2CCNCC2)cc1	-4.2	0.0	0.5	16.1	-1.3	2.8
Cc1ccc(C(O)(c2ccc(C)c(C)c2)C2CN3CCC2CC3)cc1C (stereo unspecified)	-0.4	4.5	-5.0	13.9	-9.2	-1.7
COc1ccc(C2C3C=CC(C3)C2C(=O)O)cc1 (stereo unspecified)	-0.2	-0.9	1.2	-0.2	0.1	-8.9
